Columns and labels:
MDA-MB-231 = assay: Cytotoxicity against human MDA-MB-231/ATCC cells after 48 hrs by SRB assay; type: functional; details: MDA-MB-231, 48 h
Procedure, shortened: (§1)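 NCI 60-panel five-dose screen. Cells in RPMI 1640 with 5% FBS and 2 mM L-glutamine, plated at 5000–40,000 cells/well by doubling time, preincubated 24 h at 37 °C/5% CO2. Drug from DMSO stock added at 0.01, 0.1, 1, 10 and 100 µM, then 48 h. TCA fixation, SRB stain, absorbance at 515 nm, time-zero plates included. GI50 = 50% reduction in net protein increase versus control.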

MOLT-4 = assay: Cytotoxicity against human MOLT4 cells after 48 hrs by SRB assay; type: functional; details: MOLT-4, 48 h
Procedure, shortened: (§2)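 NCI 60-panel five-dose screen. Cells in RPMI 1640 with 5% FBS and 2 mM L-glutamine are plated at 5000–40,000 cells/well by doubling time and preincubated 24 h at 37 °C in 5% CO2. Drug in DMSO is tested at 0.01, 0.1, 1, 10 and 100 μM for 48 h. Cells are TCA-fixed, stained with SRB and read at 515 nm. GI50 is the concentration giving 50% reduction in net protein increase relative to time-zero and control plates.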

MDA-MB-435 = assay: Cytotoxicity against human MDA-MB-435 cells after 48 hrs by SRB assay; type: functional; details: MDA-MB-435, 48 h; procedure, shortened: as §1
NCI-H460 = assay: Cytotoxicity against human NCI-H460 cells after 48 hrs by SRB assay; type: functional; details: NCI-H460, 48 h; procedure, shortened: as §2
RXF 393 = assay: Cytotoxicity against human RXF393 cells after 48 hrs by SRB assay; type: functional; details: RXF 393, 48 h; procedure, shortened: as §2
DU-145 = assay: Cytotoxicity against human DU145 cells after 48 hrs by SRB assay; type: functional; details: DU-145, 48 h; procedure, shortened: as §1
[1] = Cytotoxicity against human EKVX cells after 48 hrs by SRB assay; type: functional; procedure, shortened: as §1
NCI-H522 = assay: Cytotoxicity against human NCI-H522 cells after 48 hrs by SRB assay; type: functional; details: NCI-H522, 48 h; procedure, shortened: as §2
RPMI-8226 = assay: Cytotoxicity against human RPMI8226 cells after 48 hrs by SRB assay; type: functional; details: RPMI-8226, 48 h; procedure, shortened: as §2
OVCAR-5 = assay: Cytotoxicity against human OVCAR5 cells after 48 hrs by SRB assay; type: functional; details: OVCAR-5, 48 h; procedure, shortened: as §2
MDA-MB-468 = assay: Cytotoxicity against human MDA-MB-468 cells after 48 hrs by SRB assay; type: functional; details: MDA-MB-468, 48 h; procedure, shortened: as §2
SW-620 = assay: Cytotoxicity against human SW620 cells after 48 hrs by SRB assay; type: functional; details: SW-620, 48 h
Procedure, shortened: (§3)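 NCI 60 five-dose screen. Cells in RPMI 1640 with 5% FBS and 2 mM L-glutamine, plated at 5000–40,000 cells/well by doubling time, pre-incubated 24 h at 37 °C, 5% CO2. Time-zero plates TCA-fixed at drug addition. Final concentrations 0.01, 0.1, 1, 10 and 100 µM (DMSO stock), 48 h exposure. TCA fixation, 0.4% SRB stain, absorbance 515 nm. GI50 from [(Ti−Tz)/(C−Tz)]×100 = 50.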

M14 = assay: Cytotoxicity against human M14 cells after 48 hrs by SRB assay; type: functional; details: M14, 48 h; procedure, shortened: as §1
UACC-257 = assay: Cytotoxicity against human UACC257 cells after 48 hrs by SRB assay; type: functional; details: UACC-257, 48 h; procedure, shortened: as §3
[2] = Cytotoxicity against human NCI-ADR-RES cells after 48 hrs by SRB assay; type: functional; procedure, shortened: as §2
A549 = assay: Cytotoxicity against human A549/ATCC cells after 48 hrs by SRB assay; type: functional; details: A549, 48 h; procedure, shortened: as §1
BT-549 = assay: Cytotoxicity against human BT549 cells after 48 hrs by SRB assay; type: functional; details: BT-549, 48 h; procedure, shortened: as §1
NCI-H226 = assay: Cytotoxicity against human NCI-H226 cells after 48 hrs by SRB assay; type: functional; details: NCI-H226, 48 h; procedure, shortened: as §2
HOP-62 = assay: Cytotoxicity against human HOP62 cells after 48 hrs by SRB assay; type: functional; details: HOP-62, 48 h; procedure, shortened: as §1
SK-OV-3 = assay: Cytotoxicity against human SKOV3 cells after 48 hrs by SRB assay; type: functional; details: SK-OV-3, 48 h; procedure, shortened: as §2
[3] = biological target: Epidermal growth factor receptor (Homo sapiens, UniProt P00533); assay: Inhibition of EGFR tyrosine kinase (unknown origin) using poly (Glu,Tyr) as substrate after 30 mins by ADP-GloTM assay
Epidermal growth factor receptor, sequence (P00533 whole entry): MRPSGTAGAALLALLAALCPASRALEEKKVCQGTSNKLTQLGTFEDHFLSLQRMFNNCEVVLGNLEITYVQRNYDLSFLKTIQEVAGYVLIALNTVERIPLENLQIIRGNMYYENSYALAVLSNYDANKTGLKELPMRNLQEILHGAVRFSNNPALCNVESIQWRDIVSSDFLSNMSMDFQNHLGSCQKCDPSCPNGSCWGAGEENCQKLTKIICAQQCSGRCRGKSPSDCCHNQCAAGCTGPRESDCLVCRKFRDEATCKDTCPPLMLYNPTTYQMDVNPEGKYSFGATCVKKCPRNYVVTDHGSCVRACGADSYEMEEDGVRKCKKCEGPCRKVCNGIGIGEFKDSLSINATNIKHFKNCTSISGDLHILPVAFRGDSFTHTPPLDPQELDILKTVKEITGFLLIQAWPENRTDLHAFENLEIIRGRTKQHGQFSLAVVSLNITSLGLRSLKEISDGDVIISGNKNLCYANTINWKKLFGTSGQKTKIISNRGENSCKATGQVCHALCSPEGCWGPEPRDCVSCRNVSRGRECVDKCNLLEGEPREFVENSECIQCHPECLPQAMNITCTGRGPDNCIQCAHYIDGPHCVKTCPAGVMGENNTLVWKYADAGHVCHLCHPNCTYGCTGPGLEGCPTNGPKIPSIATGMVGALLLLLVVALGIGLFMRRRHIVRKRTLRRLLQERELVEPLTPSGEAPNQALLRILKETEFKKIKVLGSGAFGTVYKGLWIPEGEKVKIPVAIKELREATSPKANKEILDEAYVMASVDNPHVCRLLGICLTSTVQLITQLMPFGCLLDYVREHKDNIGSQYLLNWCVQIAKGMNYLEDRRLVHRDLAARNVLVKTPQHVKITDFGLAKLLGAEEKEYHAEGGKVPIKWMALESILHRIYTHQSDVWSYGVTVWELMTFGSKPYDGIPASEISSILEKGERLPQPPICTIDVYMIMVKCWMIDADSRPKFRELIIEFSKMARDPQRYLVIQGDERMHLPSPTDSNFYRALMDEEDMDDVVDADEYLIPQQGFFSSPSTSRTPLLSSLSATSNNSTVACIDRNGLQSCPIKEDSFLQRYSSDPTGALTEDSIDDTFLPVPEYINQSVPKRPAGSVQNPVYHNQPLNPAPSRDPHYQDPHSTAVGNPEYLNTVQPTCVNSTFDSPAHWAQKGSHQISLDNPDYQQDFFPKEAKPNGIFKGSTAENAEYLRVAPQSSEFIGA

LOX IMVI = assay: Cytotoxicity against human LOXIMVI cells after 48 hrs by SRB assay; type: functional; procedure, shortened: as §1
OVCAR-3 = assay: Cytotoxicity against human OVCAR3 cells after 48 hrs by SRB assay; type: functional; details: OVCAR-3, 48 h; procedure, shortened: as §2
Hs-578T = assay: Cytotoxicity against human Hs578T cells after 48 hrs by SRB assay; type: functional; procedure, shortened: as §1
ACHN = assay: Cytotoxicity against human ACHN cells after 48 hrs by SRB assay; type: functional; procedure, shortened: as §1
A498 = assay: Cytotoxicity against human A498 cells after 48 hrs by SRB assay; type: functional; details: A498, 48 h; procedure, shortened: as §1
HCT-15 = assay: Cytotoxicity against human HCT15 cells after 48 hrs by SRB assay; type: functional; details: HCT-15, 48 h; procedure, shortened: as §1
[4] = read-out: LC50 (the source's name)

NC(=O)Nc1ccc2ncnc(Nc3ccc(Cl)cc3)c2c1
GI50 (MDA-MB-231): 8.92 µM | TGI (MDA-MB-231): 37.7 µM | CC50 (MDA-MB-231; [4]): > 100 µM | GI50 (MOLT-4): 18.1 µM | TGI (MOLT-4): 87.1 µM | CC50 (MOLT-4; [4]): > 100 µM | GI50 (MDA-MB-435): 16.9 µM | TGI (MDA-MB-435): 47.6 µM | CC50 (MDA-MB-435; [4]): > 100 µM | GI50 (NCI-H460): 22.4 µM | TGI (NCI-H460): > 100 µM | CC50 (NCI-H460; [4]): > 100 µM | GI50 (RXF 393): 15.1 µM | TGI (RXF 393): 75.9 µM | CC50 (RXF 393; [4]): > 100 µM | GI50 (DU-145): 2.72 µM | TGI (DU-145): > 100 µM | CC50 (DU-145; [4]): > 100 µM | GI50 [1]: 0.37 µM | TGI [1]: 4.46 µM | CC50 [1, 4]: > 100 µM | GI50 (NCI-H522): 2.4 µM | TGI (NCI-H522): 20.9 µM | CC50 (NCI-H522; [4]): > 100 µM | GI50 (RPMI-8226): 20.5 µM | TGI (RPMI-8226): 78.9 µM | CC50 (RPMI-8226; [4]): > 100 µM | GI50 (OVCAR-5): 15.2 µM | TGI (OVCAR-5): 90.3 µM | CC50 (OVCAR-5; [4]): > 100 µM | GI50 (MDA-MB-468): 1.09 µM | TGI (MDA-MB-468): 3.95 µM | CC50 (MDA-MB-468; [4]): > 100 µM | GI50 (SW-620): 39.7 µM | TGI (SW-620): > 100 µM | CC50 (SW-620; [4]): > 100 µM | GI50 (M14): 25 µM | TGI (M14): 76 µM | CC50 (M14; [4]): > 100 µM | GI50 (UACC-257): 23.5 µM | TGI (UACC-257): 75.2 µM | CC50 (UACC-257; [4]): > 100 µM | GI50 [2]: 19.5 µM | TGI [2]: > 100 µM | CC50 [2, 4]: > 100 µM | GI50 (A549): 19.2 µM | TGI (A549): > 100 µM | CC50 (A549; [4]): > 100 µM | GI50 (BT-549): 18.2 µM | TGI (BT-549): 79.3 µM | CC50 (BT-549; [4]): > 100 µM | GI50 (NCI-H226): 22.3 µM | TGI (NCI-H226): > 100 µM | CC50 (NCI-H226; [4]): > 100 µM | GI50 (HOP-62): 21.1 µM | TGI (HOP-62): 84.4 µM | CC50 (HOP-62; [4]): > 100 µM | GI50 (SK-OV-3): 3.52 µM | TGI (SK-OV-3): 20.5 µM | CC50 (SK-OV-3; [4]): > 100 µM | IC50 [3]: 0.061 µM | GI50 (LOX IMVI): 19.3 µM | TGI (LOX IMVI): 68.7 µM | CC50 (LOX IMVI; [4]): > 100 µM | GI50 (OVCAR-3): 8.36 µM | TGI (OVCAR-3): 69.5 µM | CC50 (OVCAR-3; [4]): > 100 µM | GI50 (Hs-578T): 14.8 µM | TGI (Hs-578T): 55.9 µM | CC50 (Hs-578T; [4]): > 100 µM | GI50 (ACHN): 1.47 µM | TGI (ACHN): 35.8 µM | CC50 (ACHN; [4]): > 100 µM | GI50 (A498): 0.45 µM | TGI (A498): 13 µM | CC50 (A498; [4]): 64.8 µM | GI50 (HCT-15): 17.8 µM | TGI (HCT-15): > 100 µM | CC50 (HCT-15; [4]): > 100 µM

From ChEMBL document CHEMBL2346534, “Design, synthesis and in vitro anti-proliferative activity of 4,6-quinazolinediamines as potent EGFR-TK inhibitors” (Eur J Med Chem, 2013)
